Experimental data: ChEMBL document CHEMBL3112443, “Development of new LXR modulators that regulate LXR target genes and reduce lipogenesis in human cell models” (Eur J Med Chem, 2014)
Activity calls are given as the source filed them. No cut-off for these calls is given here.

Legend:
[1] = target: T1, Liver X receptor (Homo sapiens) (UniProt Q13133+P55055); assay: Modulation of LXR in human HepG2 cells assessed as decrease of T0901317-induced ABCA1 mRNA expression at 10 uM after 4 days by qPCR analysis; type: cell-based
[2] = target: T1, Liver X receptor (Homo sapiens); assay: Modulation of LXR in human myotubes assessed as decrease of T0901317-induced ABCA1 mRNA expression at 10 uM after 4 days by qPCR analysis
Method in brief: (§1)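 Cells given 1 mM T0901317 (so in the source) together with […] test compound; DMSO 0.1% vehicle. Myotubes treated 4 days, HepG2 24 h. Total RNA reverse-transcribed with hexamer primers, then SYBR Green qPCR. Expression normalized to 36B4 and given as fold change vs DMSO control, mean ± SEM, n = 3–11 separate experiments, at least 3 parallels each.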

[3] = target: T1, Liver X receptor (Homo sapiens); assay: Modulation of LXR in human myotubes assessed as increase of ABCA1 mRNA expression at 10 uM after 4 days by qPCR analysis
Method in brief: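 Primary human myotubes (satellite cells from abdominal muscle of 6 healthy donors, differentiated 7 days at 5.5 mM glucose, 25 pM insulin) treated with compound or 0.1% DMSO for 4 days. Total RNA reverse-transcribed with hexamer primers; SYBR Green qPCR. ABCA1 normalised to 36B4 and reported as fold change versus DMSO, mean ± SEM, n = 3–11.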

[4] = target: T1, Liver X receptor (Homo sapiens); assay: Modulation of LXR in human myotubes assessed as increase of ABCA1 mRNA expression at 10 uM after 4 days by qPCR analysis
[5] = target: T1, Liver X receptor (Homo sapiens); assay: Modulation of LXR in human HepG2 cells assessed as reduction of T0901317-induced lipogenesis using [1-14C]acetate at 1 uM after 24 h by scintillation counting
[6] = target: T1, Liver X receptor (Homo sapiens); assay: Modulation of LXR in human myotubes assessed as reduction of T0901317-induced lipogenesis using [1-14C]acetate at 10 uM after 4 days by scintillation counting
[7] = target: T1, Liver X receptor (Homo sapiens); assay: Modulation of LXR in human myotubes assessed as increase of D-[14C(U)]deoxy-D-glucose uptake at 1 uM after 4 days by scintillation counting; type: protein assay
Method in brief: (§2)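 Primary myotubes, 7 days differentiated, treated 4 days with compounds in 0.1% DMSO. Then given D-[14C(U)]deoxy-D-glucose (100 mM as printed) for 4 h. Washed twice with ice-cold PBS, lysed in 0.1 M NaOH and counted by liquid scintillation. Uptake normalized to protein; mean ± SEM of separate experiments, at least 3 parallels each.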

[8] = target: T1, Liver X receptor (Homo sapiens); assay: Modulation of LXR in human myotubes assessed as increase of D-[14C(U)]deoxy-D-glucose uptake after 4 days by scintillation counting; type: protein assay; method in brief: as §2
[9] = target: T1, Liver X receptor (Homo sapiens); assay: Modulation of LXR in human myotubes assessed as increase of T0901317-induced lipogenesis using [1-14C]acetate at 1 uM after 4 days by scintillation counting; type: protein assay
Method in brief: (§3)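 Primary myotubes from satellite cells of 6 healthy donors, used after 7 days of differentiation. Treated 4 days with compounds ± T0901317 in 0.1% DMSO, then labelled 24 h with [1-14C]acetate (100 mM as printed). Lysed in NaOH; total lipids isolated by hydrophobic filtration and scintillation-counted. Normalized to protein; fold vs control, mean ± SEM, n = 3–6; dose–response n = 6.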

[10] = target: T1, Liver X receptor (Homo sapiens); assay: Modulation of LXR in human HepG2 cells assessed as decrease of T0901317-induced FAS mRNA expression at 10 uM after 4 days by qPCR analysis; type: cell-based
[11] = target: T1, Liver X receptor (Homo sapiens); assay: Modulation of LXR in human HepG2 cells assessed as decrease of T0901317-induced SCD1 mRNA expression at 10 uM after 4 days by qPCR analysis; type: cell-based
[12] = target: T1, Liver X receptor (Homo sapiens); assay: Modulation of LXR in human myotubes assessed as decrease of T0901317-induced FAS mRNA expression at 10 uM after 4 days by qPCR analysis; method in brief: as §1
[13] = target: T1, Liver X receptor (Homo sapiens); assay: Modulation of LXR in human myotubes assessed as decrease of T0901317-induced SCD1 mRNA expression at 10 uM after 4 days by qPCR analysis; method in brief: as §1
[14] = target: T1, Liver X receptor (Homo sapiens); assay: Modulation of LXR in human myotubes assessed as increase of D-[14C(U)]deoxy-D-glucose uptake at 1 to 50 uM after 4 days by scintillation counting; type: protein assay; method in brief: as §2
[15] = target: T1, Liver X receptor (Homo sapiens); assay: Modulation of LXR in human myotubes assessed as increase of D-[14C(U)]deoxy-D-glucose uptake at 50 uM after 4 days by scintillation counting; type: protein assay; method in brief: as §2
[16] = target: T1, Liver X receptor (Homo sapiens); assay: Modulation of LXR in human HepG2 cells assessed as reduction of T0901317-induced lipogenesis using [1-14C]acetate at 1 uM after 4 days by scintillation counting; type: cell-based
[17] = target: T1, Liver X receptor (Homo sapiens); assay: Modulation of LXR in human myotubes assessed as reduction of lipogenesis using [1-14C]acetate after 4 days by scintillation counting; type: protein assay; method in brief: as §3
[18] = target: T1, Liver X receptor (Homo sapiens); assay: Modulation of LXR in human HepG2 cells assessed as reduction of lipogenesis using [1-14C]acetate at 1 uM after 24 h by scintillation counting

| SMILES | Activity [1] | Activity [2] | Activity [3] | Activity [4] | Activity [5] | Activity [6] | Activity [7] | Activity [8] | Activity [9] | Activity [10] | Activity [11] | Activity [12] | Activity [13] | Activity [14] | Activity [15] | Activity [16] | Activity [17] | Activity [18] |
| --- | --- | --- | --- | --- | --- | --- | --- | --- | --- | --- | --- | --- | --- | --- | --- | --- | --- | --- |
| CC(C)CC[C@H](O)[C@@H](C)[C@H]1CC[C@H]2[C@@H]3CC=C4C[C@@H](O)CC[C@]4(C)[C@H]3CC[C@]12C | inactive | inactive | Active | Active | Active | Active | – | – | – | – | – | – | – | – | – | – | – | – |
| CC(C)CC[C@H](O)[C@@H](C)COCc1ccc(S(=O)(=O)N(C)C2CCCCC2)cc1 | Active | Active | – | – | – | – | Active | Dose-dependent effect | Active | inactive | inactive | inactive | inactive | – | – | – | – | – |
| CCCCCCN(CCCCCC)S(=O)(=O)c1ccc(COC[C@H](C)[C@@H](O)CCC(C)C)cc1 | inactive | inactive | – | – | – | – | – | – | Active | inactive | inactive | inactive | inactive | inactive | – | – | – | – |
| COc1ccc2cc(COC[C@H](C)[C@@H](O)CCC(C)C)ccc2c1 | – | – | – | – | – | – | – | Dose-dependent effect | Active | Active | Active | Active | Active | – | Active | Active | – | – |
| CC(C)CC[C@H](O)[C@@H](C)COCc1ccc(S(=O)(=O)N(COCC[Si](C)(C)C)COCC[Si](C)(C)C)cc1 | – | – | – | – | – | – | Active | Dose-dependent effect | Active | – | Active | – | Active | – | – | – | Dose-dependent effect | Active |
